An excerpt weighted towards active compounds, which were near 2.5% of everything screened.
SENP1 FRET inh: human SENP1 catalytic domain inhibitors, primary screen, biochemical, FRET, uHTS; recombinant SENP1 catalytic domain, CyPet-SUMO1-YPet FRET cleavage; inhibition, % at 10 µM; hit rate 0.21% among 360,000; AID 624204, 2012;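 active = inhibition at least 30% at 10 µM, raw YFP signal under a set limit, fluorescence ratio 0.5 to 1.5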;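 note: 0% = enzyme with DMSO and 100% = no enzyme wells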
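system = hSENP1 catalytic domain, recombinant | reagent = SFCypet-SUMO1-SFYpet substrate at 25 nM | doses = one dose per compound, 10 µM, 0.5% DMSO | incubation = enzyme reaction for 50 min at room temperature, dark | measured by = FRET, CFP and YFP emission | controls = no-enzyme low, enzyme-DMSO high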
NadD inh: inhibitors of S. aureus NadD, primary screen, biochemical, colorimetric, uHTS; purified NadD enzyme, colorimetric absorbance read-out; inhibition, % at 20 µM; hit rate 0.78% among 360,000; AID 602399, 2012; Nicotinate-nucleotide adenylyltransferase NadD (Staphylococcus aureus N315); in the data active = inhibition above about 26%
ABHD5 PLIN5 PPI: ABHD5-PLIN5 interaction inhibitors, primary screen, cell lysate, split luciferase complementation, luminescence; Split G. princeps luciferase complementation, 4 h; inhibition, % at 4 µM; hit rate 0.78% among 360,000; AID 602281, 2012;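 active = inhibition above the mean inhibition across every tested compound plus 3 SD, cut at about 22% in these data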;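 note: 0% = DMSO only wells and the 100% control is not disclosed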
B2AR ag: beta2AR agonists driving receptor internalization, primary screen, cell-based, FAP fluorogen, flow cytometry | Am2.2-beta2AR cells | AID 504454, 2011 | response, % (test concentration not listed) | hit rate 0.43% among 340,000 | Beta-2 adrenergic receptor (Homo sapiens), P07550;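 active = response above a set limit, near 3 SD of response in nonfluorescent compounds, cut at about 42% in these data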
GRK2 aptamer HTS: compounds blocking aptamer binding on GRK2 – biochemical, human GRK2, bead flow cytometry, HTS, primary screen. Beta-adrenergic receptor kinase 1 (Homo sapiens), P25098. FAM-aptamer displacement from GRK2. inhibition of aptamer binding, % at 10 µM. hit rate 0.59% among 330,000;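 active = inhibition of aptamer binding above 40%, roughly 3 SD of noise, on plates passing a quality check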;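 note: median bead fluorescence of bound FAM aptamer so fluorescent compounds give negative values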
Target sequence (P25098 whole entry, looked up): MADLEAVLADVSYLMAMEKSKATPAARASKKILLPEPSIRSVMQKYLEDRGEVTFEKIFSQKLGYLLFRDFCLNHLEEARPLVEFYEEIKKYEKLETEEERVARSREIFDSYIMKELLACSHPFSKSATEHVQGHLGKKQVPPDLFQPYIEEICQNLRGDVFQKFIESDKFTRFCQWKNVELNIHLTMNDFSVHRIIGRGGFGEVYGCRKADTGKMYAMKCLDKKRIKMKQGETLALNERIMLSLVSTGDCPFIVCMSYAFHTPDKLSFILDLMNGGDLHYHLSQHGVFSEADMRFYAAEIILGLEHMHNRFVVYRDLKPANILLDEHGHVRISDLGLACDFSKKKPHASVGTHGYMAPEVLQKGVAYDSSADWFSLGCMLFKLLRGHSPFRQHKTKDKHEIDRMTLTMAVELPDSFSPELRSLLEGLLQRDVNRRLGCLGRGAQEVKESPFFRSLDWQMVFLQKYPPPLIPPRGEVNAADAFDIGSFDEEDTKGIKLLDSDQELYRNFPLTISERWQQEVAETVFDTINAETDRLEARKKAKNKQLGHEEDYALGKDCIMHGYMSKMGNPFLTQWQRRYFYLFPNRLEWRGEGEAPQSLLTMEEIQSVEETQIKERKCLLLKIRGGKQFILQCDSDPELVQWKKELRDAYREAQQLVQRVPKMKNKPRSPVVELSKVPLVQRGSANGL
SENP1 conf: human SENP1 catalytic domain inhibitors, confirmation, biochemical, FRET endpoint, single concentration. inhibition, % at 10 µM. recombinant SENP1, CyPet-SUMO1-YPet FRET cleavage. hit rate 34% among 520. shares compounds with SENP1 FRET inh; in the data active = inhibition mostly above about 35%, no sharp cut-off; inactive = mostly below about 32%;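 note: 0% = enzyme with DMSO and 100% = no enzyme control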
SENP1 kinetic: human SENP1 catalytic domain inhibitors, confirmation, biochemical, kinetic FRET, single concentration; hit rate 26% among 520; inhibition, % at 10 µM; shares compounds with SENP1 FRET inh; AID 651690, 2012; recombinant SENP1, CyPet-SUMO1-YPet FRET kinetic cleavage; in the data active = inhibition mostly above about 32%, no sharp cut-off; inactive = mostly below about 29%;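 note: 0% = DMSO with enzyme and 100% = no enzyme substrate only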
Starred values were filed as active, the others as inactive; · = no result shown.

SMILES	SENP1 FRET inh	NadD inh	ABHD5 PLIN5 PPI	B2AR ag	GRK2 aptamer HTS	SENP1 conf	SENP1 kinetic
COCCNC(=O)c1cccc2c1C(=O)c1ccc(N3CCOCC3)cc1S2(=O)=O	73*	-2	-6	0	0	58*	40*
COc1ncc(-c2ccc(N3C(c4ccc([N+](=O)[O-])cc4)=Cc4ccccc4C3CC(C)=O)cc2)cn1 (stereo not drawn)	48*	24	6	·	·	18	11
CC(=O)Nc1cc(-c2ccc(N3CCN(C)CC3)cc2)cn2c(-c3ccccc3)cnc12	48*	4	2	·	·	39*	28
CCN1/C(=C\C=C2\C(=O)N(C)C(=S)N2C)Sc2ccccc21	37*	10	11	-12	2	-9	-11
Cc1c(N2C(=O)/C(=C/c3ccccc3)SC2=S)c(=O)n(-c2ccccc2)n1C	0	2	-11	-4	0	·	·
N#CCSc1ccccc1NC(=O)CN1C(=O)C(=O)N(Cc2ccccc2)C1=O	38*	-5	0	-74	1	14	11
O=C1C=C(c2cccc(Cl)c2O)C[C@@H](c2ccc(Cl)cc2)C1	58*	0	-1	0	0	99*	76*
CC(=O)c1ccc(OCc2cc(C(=O)N(C)CC3COc4ccccc4O3)no2)cc1 (stereo not drawn)	-2	-4	-5	·	·	·	·
CC(C)Cc1ccc(CN2C(C)C(=O)N(Cc3cn(Cc4ccco4)nn3)CCS2(=O)=O)cc1 (stereo not drawn)	-15	12	11	·	·	·	·
CCCn1c(SCC(=O)NNC(=O)c2ccc(C)cc2)nnc1C(C)C	0	-1	-6	-2	0	·	·
CC(=O)c1ccc(N2CCN(CC(=O)Nc3ccc4c(c3)OCCO4)CC2)cc1	2	-3	-2	4	0	·	·
Cn1c(=O)c(C(=O)CN2CCCc3ccccc32)c(N)n(Cc2ccccc2)c1=O	-54	18	-3	-4	0	·	·
O=S(=O)(c1ccc(=S)[nH]c1)N1CCN(Cc2ccccc2)CC1	1	13	-8	-3	0	·	·
CN(C(=O)c1ccc(NC(=O)Cc2ccc(NC(=O)C3CCCN(C(=O)C4CCC4)C3)cc2)cc1)C1CCCC1 (stereo not drawn)	2	10	-2	-3	·	·	·
NNC(=O)c1cc(-c2ccc(N)cc2)nc2ccc(Br)cc12	49*	5	1	3	1	26	23
NC(=O)CCCn1c(C(=O)c2cc(Cl)c(N)c(Cl)c2)c2ccc([N+](=O)[O-])cc2[n+]1[O-]	30*	7	0	-11	0	20	3
CCOC(=O)C1=CN(Cc2ccco2)S(=O)(=O)NC1c1ccc(Br)cc1F (stereo not drawn)	-3	-2	18	-1	3	·	·
CCC1CCCCN1CCCNS(=O)(=O)c1ccc2c(c1)oc(=O)n2C (stereo not drawn)	31*	5	-4	-27	14	19	7
CN(C)c1ccc(/C=N/NC(=O)C(=O)/C=C2\NC3(CCCC3)Cc3ccccc32)cc1	53*	27	2	14	5	37*	28
Cc1cccc(C)c1NC(=O)C1C(c2ccccc2)=Nc2ccccc2N1C(=O)c1cnccn1 (stereo not drawn)	37*	·	0	·	·	16	15
O=c1[nH]c(/C(Cl)=C/c2cc(Cl)ccc2O)nc2cc(Cl)ccc12	59*	12	2	5	0	89*	73*
Cc1cc(Br)ccc1-n1[nH]c(C)c(C=Nc2cccc3nsnc23)c1=O	40*	13	-11	-2	8	6	6
COc1cccc(NC(=O)C(=O)NCCCN2CCCC2=O)c1	-1	1	2	1	0	·	·
O=C(NNc1nc2c(F)cccc2s1)c1cc(=O)c2ccccc2o1	33*	15	-15	10	0	66*	57*
CC1CCCCN1C(=O)Cn1nnc(-c2cccnc2)n1 (stereo not drawn)	30*	0	-1	4	0	34	23
SMILES	SENP1 FRET inh	NadD inh	ABHD5 PLIN5 PPI	B2AR ag	GRK2 aptamer HTS	SENP1 conf	SENP1 kinetic
CCN(CC)c1ccc(CNc2ccc3c(c2)ncn3C(C)(C)C)cc1	1	1	2	0	0	·	·
CC(C)CNC(=O)CSc1n[nH]c(=O)n1CCc1ccccc1	1	-2	0	4	0	·	·
CCN(CC)c1nc2cc(C)ccc2cc1/C=C(\C#N)C(N)=O	79*	6	8	-3	0	58*	33
CCOc1ccc(C(=O)N2CCN(Cc3ccccc3)CC2)cc1OCC	0	-4	13	7	·	·	·
O=C1c2ccccc2C(=O)c2c1cccc2N1CCCC1	5	-3	3	-14	0	·	·
N#Cc1c(C(F)(F)F)cc(-c2ccccc2)nc1SCCN1CCOCC1	33*	-1	1	16	0	12	9
Nc1cc2cccnc2cc1Cl	42*	0	-29	3	·	19	4
CC(C)Cc1nc2oc3c(=O)[nH]cnc3c2c2c1CCCC2	-11	1	-1	-7	0	·	·
CCn1c(C)nc2cc(C(=O)N/N=C/c3ccc(N4CCOCC4)cc3)ccc21	35*	0	2	8	0	28	26
Cn1c(CCN2CCCCC2)nc2cc(NC(=O)COc3ccc(Cl)cc3)ccc21	0	-5	12	4	0	·	·
O=c1cc(S(=O)(=O)Cc2ccccc2)[nH]c(=O)[nH]1	2	-4	8	1	·	·	·
COc1ccc(NC(=O)c2cccc(NC3=NC4CS(=O)(=O)CC4S3)c2)cc1Cl (stereo not drawn)	1	-1	-3	1	0	·	·
C[C@H](O)Cc1cn(-c2cc3cc(C#Cc4ccsc4)ccc3oc2=O)nn1	1	-2	-7	4	2	·	·
COc1cc(/C=C2/SC(=S)N(C)C2=O)ccc1OC(=O)c1ccco1	34*	0	0	-8	5	32	27
O=C(Nc1ccc(Nc2ccccc2)cc1)C1CC1	1	-1	5	4	0	·	·
C=CCOCCN1C(=O)C2C(c3ccccc3)C=CC(c3ccccc3)C2C1=O (stereo not drawn)	66*	0	-1	-2	6	76*	61*
COc1cccc(-c2nc3nc(C)cc(C)n3c2Nc2c(C)cccc2C)c1	64*	7	0	·	·	36*	20
CC(=O)OCCCNc1cc(Sc2nc3ccccc3s2)c2nonc2c1[N+](=O)[O-]	-14	8	-13	-242	1	·	·
